Measurements collected from several papers.
Target: Mitogen-activated protein kinase kinase kinase 4 (MAP3K4, Homo sapiens, UniProt Q9Y6R4)

Structure (SMILES) | assay | setting | remaining binding [%]
O=C(NCC1CCOCC1)c1n[nH]cc1NC(=O)c1c(F)cccc1F | binding, competition with immobilised ligand | 1 µM | 100
O=C(c1ccc(Nc2ncc(Cl)c(-c3cc4ccccc4s3)n2)cc1)N1CCC(N2CCCC2)CC1 | binding, competition with immobilised ligand | 1 µM | 33
Cc1cnn2ncc(-c3ccnc(N(C)C)n3)c2c1 | binding | 1 µM | 86
FC(F)(F)Oc1cccc(-c2cnc3ccc(-c4ccncc4)nn23)c1 | cell-free assay, competition with immobilised ligand | 5 µM | 84
COc1ncc2cc3ccccc3nc2c1C#N | cell-free assay, competition with immobilised ligand | 5 µM | 91
Cc1c[nH]c2nccc(Oc3c(F)cc(Nc4cc(Cl)nc(N)n4)cc3F)c12 | cell-free assay, competition with immobilised ligand | 0.1 µM | 100
CN(CCCC(F)(F)F)c1nccc(-c2cnn3ncccc23)n1 | binding | 1 µM | 81
C[C@@H]1CN(c2ccc3ncc(-c4ccc5[nH]nc(C6CC6)c5c4)n3n2)C[C@H](C)O1 | binding, competition with immobilised ligand | 50 nM | 100
Cc1nc(N2CC[C@@H](O)C2)ncc1-c1cc(C(F)(F)F)cc2[nH]ncc12 | binding, competition with immobilised ligand | 1 µM | 100
COc1cnc(Nc2cccc(S(N)(=O)=O)c2)nc1N1CCN(c2ccccc2)C(=O)C1 | binding, competition with immobilised ligand | 1 µM | 100
N[C@H]1CCN(c2nccc(-c3cnn4ncccc34)n2)C1 | binding | 1 µM | 100
CC1=C(C#N)C(c2ccc3c(c2)c(NC(=O)c2ccccc2C)nn3C)C(C#N)=C(C)N1 | cell-free assay, competition with immobilised ligand | 1 µM | 84
COc1ccnn2ncc(-c3ccnc(N(C)C)n3)c12 | binding | 1 µM | 100
CC(=O)N1CCC(c2ccc(C(=O)NC3=NCCN3)cc2C(F)(F)F)CC1 | cell-free assay, competition with immobilised ligand | 1 µM | 81
CNC(=O)[C@@H]1CC[C@@H](n2c(-c3ccc4cnccc4c3)nc3ccc(C(=O)NCc4cccc(C(N)=O)c4)cc32)C1 | binding, competition with immobilised ligand | 1 µM | 100
O=C(O)[C@H]1[C@H](Cn2nnc3ccccc3c2=O)CC[C@@H]1C(=O)c1ccc(OCCC2CCOCC2)cc1 | cell-free assay, competition with immobilised ligand | 1 µM | 100
Nc1ncc2c(n1)-c1c([nH]c3ccc(C#CC4CC4)cc13)CCCC2 | binding, competition with immobilised ligand | 1 µM | 92
CN(C)c1nccc(-c2cnc3ncccn23)n1 | binding | 1 µM | 100
O=C(c1ccc(Nc2nccc(-c3cc4ccccc4s3)n2)cc1)N1CCC(N2CCCC2)CC1 | binding, competition with immobilised ligand | 1 µM | 70
CN(C)c1nccc(-c2cnn3ncccc23)n1 | binding | 1 µM | 100
COc1ccc2c(O[C@@H]3C[C@H]4C(=O)N[C@]5(C(=O)O)CC5/C=C\CCCCC[C@H](NC(=O)OC5CCCC5)C(=O)N4C3)cc(-c3csc(NC(=O)C(C)C)n3)nc2c1C (stereo partly drawn) | cell-free assay, competition with immobilised ligand | 1 µM | 74
CCN1CCN(Cc2ccc(C(=O)Nc3ccc(C)c(Oc4ccc5c(c4)CC(=O)N5)c3)cc2C(F)(F)F)CC1 | binding, competition with immobilised ligand | 1 µM | 100
O=C(NCCCN1CCOCC1)c1ccc(Nc2ncc(Cl)c(-c3ccc(Cl)s3)n2)cc1 | binding, competition with immobilised ligand | 1 µM | 54
O=C(N[C@H]1CCCCC/C=C\C2C[C@@]2(C(=O)O)NC(=O)[C@@H]2C[C@@H](Oc3ccncc3)CN2C1=O)OC1CCCC1 (stereo partly drawn) | binding, competition with immobilised ligand | 1 µM | 91
